Measured values taken from ChEMBL document CHEMBL5260806, “Hydrogen peroxide activated quinone methide precursors with enhanced DNA cross-linking capability and cytotoxicity towards cancer cells” (Eur J Med Chem, 2017).

Legend:
RPMI-8226 = test: Anticancer activity against human RPMI-8226 cells assessed as cell growth inhibition incubated for 48 hrs by sulforhodamine B assay; type: functional
In short: (§1)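 NCI DTP 60-cell-line screen run at National Cancer Institute. Cells grown in RPMI 1640 with 5% fetal bovine serum and 2 mM L-glutamine, seeded at 5,000–40,000 cells/well depending on doubling time. Single-dose screen at 10 µM gives growth percentage; dose-response series gives GI50.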

786-0 = test: Anticancer activity against human 786-0 cells assessed as cell growth inhibition incubated for 48 hrs by sulforhodamine B assay; type: functional
In short: (§2)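 NCI-60 screen: cell lines grown in RPMI 1640 with 5% FBS and 2 mM L-glutamine, plated in 96-well plates at 5,000–40,000 cells/well depending on doubling time. Each line has one single-dose arm at 10 µM and one dose-response arm giving GI50.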

HT-29 [1] = test: Anticancer activity against human HT-29 cells assessed as cell growth inhibition incubated for 48 hrs by sulforhodamine B assay; type: functional; in short: as §2
OVCAR-4 = test: Anticancer activity against human OVCAR-4 cells assessed as cell growth inhibition incubated for 48 hrs by sulforhodamine B assay; type: functional; in short: as §1
K562 = test: Anticancer activity against human K562 cells assessed as cell growth inhibition at 10 uM incubated for 48 hrs by sulforhodamine B assay; type: functional; settings: read-out: GI; in short: as §2
KM12 [2] = test: Anticancer activity against human KM12 cells assessed as cell growth inhibition incubated for 48 hrs by sulforhodamine B assay; type: functional; in short: as §2
NCI-H522 = test: Anticancer activity against human NCI-H522 cells assessed as cell growth inhibition at 10 uM incubated for 48 hrs by sulforhodamine B assay; type: functional; settings: read-out: GI; in short: as §1
UO-31 = test: Anticancer activity against human UO-31 cells assessed inhibition of cell growth after 48 hrs by CellTiter-Glo luminescent assay; type: functional, cell-based; settings: UO-31, 48 h
In short: (§3)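 Renal lines grown in RPMI 1640 with 5% FBS and 2 mM L-glutamine, seeded into 384-well plates at 5,000–10,000 cells/well, held 2–3 h at 37 °C, 5% CO2. DMSO stocks (20 mM) serially halved ten times and added at 1:100. Cells exposed 48 h at 37 °C; CellTiter-Glo added, 10 min at room temperature, luminescence read.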

NCI-H226 = test: Anticancer activity against human NCI-H226 cells assessed as cell growth inhibition at 10 uM incubated for 48 hrs by sulforhodamine B assay; type: functional; settings: read-out: GI; in short: as §1
Hs-578T = test: Anticancer activity against human Hs-578T cells assessed as cell growth inhibition at 10 uM incubated for 48 hrs by sulforhodamine B assay; type: functional; settings: read-out: GI; in short: as §2
OVCAR-5 = test: Anticancer activity against human OVCAR-5 cells assessed as cell growth inhibition incubated for 48 hrs by sulforhodamine B assay; type: functional; in short: as §1
A498 = test: Anticancer activity against human A498 cells assessed as cell growth inhibition at 10 uM incubated for 48 hrs by sulforhodamine B assay; type: functional; settings: read-out: GI; in short: as §2
LOX IMVI = test: Anticancer activity against human LOX IMVI cells assessed as cell growth inhibition incubated for 48 hrs by sulforhodamine B assay; type: functional; in short: as §2
KM12 [3] = test: Anticancer activity against human KM12 cells assessed as cell growth inhibition at 10 uM incubated for 48 hrs by sulforhodamine B assay; type: functional; settings: read-out: GI; in short: as §2
M14 = test: Anticancer activity against human M14 cells assessed as cell growth inhibition at 10 uM incubated for 48 hrs by sulforhodamine B assay; type: functional; settings: read-out: GI; in short: as §2
DNA = test: Induction of [32P]-labeled 49-mer oligonucleotide duplex DNA 25 (unknown origin) interstrand cross-linking at 2 mM for 48 hrs in presence of 2mM H2O2 by PAGE; type: functional
CCRF-CEM = test: Anticancer activity against human CCRF-CEM cells assessed as cell growth inhibition at 10 uM incubated for 48 hrs by sulforhodamine B assay; type: functional; settings: read-out: GI; in short: as §2
SK-MEL-28 = test: Anticancer activity against human SK-MEL-28 cells assessed as cell growth inhibition incubated for 48 hrs by sulforhodamine B assay; type: functional; in short: as §1
MDA-MB-435 = test: Anticancer activity against human MDA-MB-435 cells assessed as cell growth inhibition at 10 uM incubated for 48 hrs by sulforhodamine B assay; type: functional; settings: read-out: GI; in short: as §1
NCI-H322M [4] = test: Anticancer activity against human NCI-H322M cells assessed as cell growth inhibition incubated for 48 hrs by sulforhodamine B assay; type: functional; in short: as §1
NCI-H23 = test: Anticancer activity against human NCI-H23 cells assessed as cell growth inhibition at 10 uM incubated for 48 hrs by sulforhodamine B assay; type: functional; settings: read-out: GI; in short: as §1
HT-29 [5] = test: Anticancer activity against human HT-29 cells assessed as cell growth inhibition at 10 uM incubated for 48 hrs by sulforhodamine B assay; type: functional; settings: read-out: GI; in short: as §2
SNB-19 = test: Anticancer activity against human SNB-19 cells assessed as cell growth inhibition at 10 uM incubated for 48 hrs by sulforhodamine B assay; type: functional; settings: read-out: GI
OVCAR-8 = test: Anticancer activity against human OVCAR-8 cells assessed as cell growth inhibition incubated for 48 hrs by sulforhodamine B assay; type: functional; in short: as §1
UACC-257 = test: Anticancer activity against human UACC-257 cells assessed as cell growth inhibition incubated for 48 hrs by sulforhodamine B assay; type: functional
MDA-MB-231 = test: Anticancer activity against human MDA-MB-231 cells assessed as cell growth inhibition at 10 uM incubated for 48 hrs by sulforhodamine B assay; type: functional; settings: read-out: GI; in short: as §1
SNB-75 = test: Anticancer activity against human SNB-75 cells assessed as cell growth inhibition incubated for 48 hrs by sulforhodamine B assay; type: functional
SR = test: Anticancer activity against human SR cells assessed as cell growth inhibition at 10 uM incubated for 48 hrs by sulforhodamine B assay; type: functional; settings: read-out: GI
RXF 393 = test: Anticancer activity against human RXF 393 cells assessed as cell growth inhibition at 10 uM incubated for 48 hrs by sulforhodamine B assay; type: functional; settings: read-out: GI; in short: as §1
MDA-MB-468 = test: Anticancer activity against human MDA-MB-468 cells assessed as cell growth inhibition at 10 uM incubated for 48 hrs by sulforhodamine B assay; type: functional; settings: read-out: GI; in short: as §1
HL-60 [6] = test: Anticancer activity against human HL-60 cells assessed as cell growth inhibition incubated for 48 hrs by sulforhodamine B assay; type: functional; in short: as §2
HCT-116 = test: Anticancer activity against human HCT-116 cells assessed as cell growth inhibition incubated for 48 hrs by sulforhodamine B assay; type: functional; in short: as §2
SK-MEL-5 = test: Anticancer activity against human SK-MEL-5 cells assessed as cell growth inhibition incubated for 48 hrs by sulforhodamine B assay; type: functional; in short: as §1
NCI-H460 = test: Anticancer activity against human NCI-H460 cells assessed as cell growth inhibition at 10 uM incubated for 48 hrs by sulforhodamine B assay; type: functional; settings: read-out: GI; in short: as §1
SW-620 = test: Anticancer activity against human SW620 cells assessed as cell growth inhibition at 10 uM incubated for 48 hrs by sulforhodamine B assay; type: functional; settings: read-out: GI
HL-60 [7] = test: Anticancer activity against human HL-60 cells assessed as cell growth inhibition at 10 uM incubated for 48 hrs by sulforhodamine B assay; type: functional; settings: read-out: GI; in short: as §2
TK-10 = test: Anticancer activity against human TK-10 cells assessed inhibition of cell growth after 48 hrs by CellTiter-Glo luminescent assay; type: functional, cell-based; settings: TK-10, 48 h; in short: as §3
NCI-H322M [8] = test: Anticancer activity against human NCI-H322M cells assessed as cell growth inhibition at 10 uM incubated for 48 hrs by sulforhodamine B assay; type: functional; settings: read-out: GI; in short: as §1
SN12C = test: Anticancer activity against human SN12C cells assessed as cell growth inhibition at 10 uM incubated for 48 hrs by sulforhodamine B assay; type: functional; settings: read-out: GI

COc1cc(CBr)c(B2OC(C)(C)C(C)(C)O2)c(CBr)c1
36%: Activity (DNA)
16200 nM: IC50 (TK-10)
2000 nM: GI50 (RPMI-8226) | GI50 (786-0) | GI50 (HT-29 [1]) | GI50 (OVCAR-4) | GI50 (KM12 [2]) | GI50 (OVCAR-5) | GI50 (LOX IMVI) | GI50 (SK-MEL-28) | GI50 (NCI-H322M [4]) | GI50 (OVCAR-8) | GI50 (UACC-257) | GI50 (SNB-75) | GI50 (HL-60 [6]) | GI50 (HCT-116) | GI50 (SK-MEL-5)
< 50%: inhibition of growth at 10 µM (K562) | inhibition of growth at 10 µM (NCI-H522) | inhibition of growth at 10 µM (NCI-H226) | inhibition of growth at 10 µM (Hs-578T) | inhibition of growth at 10 µM (A498) | inhibition of growth at 10 µM (KM12 [3]) | inhibition of growth at 10 µM (M14) | inhibition of growth at 10 µM (CCRF-CEM) | inhibition of growth at 10 µM (MDA-MB-435) | inhibition of growth at 10 µM (NCI-H23) | inhibition of growth at 10 µM (HT-29 [5]) | inhibition of growth at 10 µM (SNB-19) | inhibition of growth at 10 µM (MDA-MB-231) | inhibition of growth at 10 µM (SR) | inhibition of growth at 10 µM (RXF 393) | inhibition of growth at 10 µM (MDA-MB-468) | inhibition of growth at 10 µM (NCI-H460) | inhibition of growth at 10 µM (SW-620) | inhibition of growth at 10 µM (HL-60 [7]) | inhibition of growth at 10 µM (NCI-H322M [8]) | inhibition of growth at 10 µM (SN12C)
10800 nM: IC50 (UO-31)
